# Bioassay records: PubChem, several laboratories
# The full list was thinned out, with hits kept by preference.
# MPTP block = permeability transition pore inhibition; isolated mouse mitochondria, Ca2+ swelling absorbance, 30 min; inhibition, % at 10 µM; 1.4% of 360,000 active; AID 602449;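 active = inhibition of 50% or more, scaled per plate between neutral and stimulator controls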
# T cruzi inh = T. cruzi replication inhibition. T. cruzi beta-gal in NIH3T3, luminescence, 90 h. inhibition, % (test concentration not listed). 1.4% of 300,000 active. AID 1885;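 active = mean inhibition across valid replicates above about 55%, limit read from the data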;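 note: signal also drops with host cell toxicity which is not excluded here; higher percent means less beta-gal luminescence so fewer parasites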
#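 Material: NIH/3T3 host cells with β-galactosidase reporter T. cruzi; Input: 5,000 host fibroblasts per well; Medium: DMEM, 2% fetal bovine serum; Compound: 50 nL DMSO compound solution per well; Schedule: 3 h host attachment, then at least 90 h co-culture; Detection: luminescent β-galactosidase signal after 60 min lysis.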
# Lmaj promast = Leishmania major promastigote growth inhibition; Leishmania major promastigotes, resazurin fluorescence viability; inhibition, % at 10 µM; 9% of 200,000 active; in the data active = inhibition above about 50%;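 note: promastigotes grown with compound for 44 hours at 28 °C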
# Lipid droplet = modulators of hepatic lipid droplet formation | 0.4% of 240,000 active | inhibition, % at 6.5 µM | AML12 mouse hepatocytes, oleate lipid droplets, BODIPY imaging | AID 1656;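 active = lipid droplet intensity inhibited by at least 50%, with more than 500 cells counted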
#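 Assay system: AML12 mouse liver cells | Compound: 6.5 µM single-point dosing | Schedule: Overnight exposure | Technique: Fluorescence imaging, 20x objective, two fields per well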
# Redox H2O2 prof = compounds producing H2O2 with reducing agent – biochemical, NIH compound library profiling, artefact control for MLSCN library redox annotation, primary screen; DTT-dependent redox cycling H2O2, phenol red/HRP absorbance; 100% = 100 µM peroxide control, 0% = buffer; activation, % at 10 µM; 0.03% of 200,000 active;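 active = activation of at least 50% relative to the plate's high and low controls in the primary single-dose screen; inactive = activation below 50%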;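 note: compound incubated with DTT at 0.8 mM final as the reducing agent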
# Numbers stand for hits; n = inactive; x = no result given.
SMILES,MPTP block,T cruzi inh,Lmaj promast,Lipid droplet,Redox H2O2 prof
COc1cc(OC)cc(C(=O)N(CCCN2C(=O)c3cccc4cccc(c34)C2=O)c2cccc(OC)c2)c1,n,n,n,n,n
Cn1cc(CN(CCCN2CCOCC2)C(=S)Nc2cccc(Cl)c2)c2ccccc21,n,n,80,n,n
NC(=O)COC(=O)c1ccccc1Oc1ccccc1,n,n,n,n,n
COc1ccc2oc(=O)c(-c3csc(Nc4cccc(O)c4)n3)cc2c1,n,n,99,n,n
COc1ccc(NC(=O)CSc2nnc(Cc3cccs3)n2-c2ccc(C)cc2)cc1,n,n,98,n,n
CC1CCCN(C(=O)CCNS(=O)(=O)c2ccc3c(c2)c(=O)n(C)c(=O)n3C)C1 (stereo unspecified),n,n,x,n,x
Cc1ccc(Cl)cc1NC(=S)N(Cc1ccccc1)Cc1cccnc1,n,76.3,99.2,n,n
CCCN1CCC(NC(=S)Nc2ccc([N+](=O)[O-])cc2)CC1,n,n,83,n,n
CS(=O)(=O)N(CC(=O)N1CCc2ccccc2C1)c1cccc(Br)c1,n,n,x,x,x
Cc1cccc(-c2noc(CN(C(=O)/C=C/c3ccccc3Cl)C(C)C)n2)c1,n,n,n,n,n
O=C(/C=C\c1ccccc1)Oc1cccc2cccnc12,n,n,98,n,n
OC(CNCC1COc2ccccc2O1)COCc1cccs1 (stereo unspecified),n,n,92,n,n
COC(=O)C1=CN(C(C)C)C=C(C(=O)OC)C1c1cc(Br)c(OC)c(OC)c1,n,x,100,n,n
CCCCC(c1nnnn1Cc1ccco1)N1CCN(c2nc3ccccc3s2)CC1 (stereo unspecified),n,n,97,x,n
O=C(Nc1ccc([N+](=O)[O-])cc1)c1cn(-c2ccccc2)nc1-c1cc2ccccc2o1,n,n,56,n,n
CN1CCN(c2ccc(Cl)cc2NC(=O)c2ccc(S(=O)(=O)N(C)C)cc2)CC1,n,n,100,n,n
CC(=O)Nc1ccccc1Nc1cc(C#N)c(C#N)cc1[N+](=O)[O-],n,n,97,x,n
COc1cc(CNc2nccn3ccnc23)cc(OC)c1,n,x,x,x,x
N/C(=N\OC(=O)/C=C/c1ccc(Br)cc1)c1ccccn1,n,n,77,n,n
COC(=O)COc1coc(CN2CCN(c3cccc(Cl)c3)CC2)cc1=O,n,n,x,n,x
N#CC(Cc1ccccc1OC(F)F)c1nc2ccccc2[nH]1 (stereo unspecified),n,n,n,n,n
OC(CNCC1CCCCC1)COc1ccccc1 (stereo unspecified),n,n,x,n,x
CCN(CC)CCCNC1=C(Cl)C(=O)c2ccccc2C1=O,n,79,100,n,n
CCCC(=O)NC(c1cccc([N+](=O)[O-])c1)c1ccc2cccnc2c1O (stereo unspecified),n,x,x,x,x
CC(=O)Nc1ccc(C(=O)OCC(=O)c2ccc(C)c([N+](=O)[O-])c2)cc1,n,n,58,x,n
SMILES,MPTP block,T cruzi inh,Lmaj promast,Lipid droplet,Redox H2O2 prof
Cc1ccc(SC(CC(=O)c2ccc(C)cc2)C(=O)O)cc1 (stereo unspecified),n,n,n,n,n
O=C(COC(=O)CCS(=O)(=O)c1ccccc1)Nc1cc(S(=O)(=O)N2CCCCC2)ccc1Cl,n,n,x,x,x
CCOC(=O)C1=C(C)N=c2s/c(=C/c3ccccc3)c(=O)n2C1c1ccc(OC)c(OC)c1 (stereo unspecified),n,n,n,x,n
O=[N+]([O-])c1ccc(Sc2cccc3cccnc23)c2cccnc12,n,86,n,n,n
Cn1c(SCCS(=O)(=O)c2ccc(Cl)cc2)nnc1-c1ccccc1,n,n,100,x,n
CC1CCN(c2nc(CN3CCCCC3)nc3scc(-c4ccccc4)c23)CC1,n,n,91,n,n
COc1ccc2sc(/C=C/c3ccccc3O)[n+](C)c2c1,n,x,92,n,n
O=C(NCc1cn(-c2ccccc2)nc1-c1ccc(F)cc1)c1cccc([N+](=O)[O-])c1,n,60.5,81.0,n,n
Cc1cc(=O)[nH]c(NN=Cc2cc(Br)ccc2O)n1,n,x,x,x,x
